Experiments:
[1] = Drug excretion in mouse B16-F0 cells bearing C57BL/6 mouse urine at 0.74 to 0.92 MBq, iv after 72 hrs; format: ADME, organism-based; conditions: in vivo
In short: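 Urine was collected from two B16-F0 tumour-bearing C57BL6 mice for up to 72 h after iv tail-vein injection of the [¹²⁵I]-labelled compound (0.1 µmol). Samples were counted to give cumulative urinary excretion as %ID.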

[2] = Biodistribution in tumor of C57BL/6 mouse bearing mouse B16-F0 cells at 0.74 to 0.92 MBq, iv after 3 hrs; format: ADME, organism-based, Neoplasm; conditions: in vivo
In short: (§1)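 [¹²⁵I]-labelled compound given iv by tail vein (0.1 µmol per mouse) to male C57BL6 mice bearing s.c. B16-F0 flank tumours (5 × 10⁵ cells in PBS). Two mice per time point were killed by CO₂, frozen in liquid nitrogen and cut into 40 µm cryosections, eight slices per mouse. Slice radioactivity was read on a multiwire proportional counter, converted to kBq/g and reported as %ID/g.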

[3] = Biodistribution in Stomach content of C57BL/6 mouse bearing mouse B16-F0 cells at 0.74 to 0.92 MBq, iv after 72 hrs; format: ADME, organism-based; conditions: in vivo
In short: (§2)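 Male C57BL6 mice with s.c. left-flank B16-F0 melanoma (5 × 10⁵ cells in PBS). Two mice per time point frozen in liquid nitrogen after CO₂ sacrifice. Eight 40 µm whole-body cryosections per mouse read by multiwire proportional counter. cpm/mm² converted to kBq/g and expressed as %ID/g.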

[4] = Ratio of drug level in tumor to lung of C57BL/6 mouse bearing mouse B16-F0 cells at 0.74 to 0.92 MBq, iv after 6 hrs; format: ADME, organism-based; conditions: in vivo
In short: (§3)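 Tumour and organ radioactive concentrations came from whole-body cryosection counting (40 µm slices, eight per mouse, two mice per time) after tail-vein injection of the [¹²⁵I]-labelled compound (0.1 µmol) into male C57BL6 mice bearing s.c. B16-F0 melanoma. Each value is the ratio of the tumour concentration to the organ concentration.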

[5] = Ratio of drug level in tumor to lung of C57BL/6 mouse bearing mouse B16-F0 cells at 0.74 to 0.92 MBq, iv after 24 hrs; format: ADME, organism-based; conditions: in vivo; in short: as §3
Brain [6] = assay: Biodistribution in brain of C57BL/6 mouse bearing mouse B16-F0 cells at 0.74 to 0.92 MBq, iv after 6 hrs; format: ADME, organism-based; conditions: in vivo; in short: as §2
Kidney [7] = assay: Biodistribution in kidney of C57BL/6 mouse bearing mouse B16-F0 cells at 0.74 to 0.92 MBq, iv after 1 hr; format: ADME, organism-based; conditions: in vivo; in short: as §2
Spleen [8] = assay: Biodistribution in spleen of C57BL/6 mouse bearing mouse B16-F0 cells at 0.74 to 0.92 MBq, iv after 72 hrs; format: ADME, organism-based; conditions: in vivo; in short: as §1
Liver [9] = assay: Biodistribution in liver of C57BL/6 mouse bearing mouse B16-F0 cells at 0.74 to 0.92 MBq, iv after 6 hrs; format: ADME, organism-based; conditions: in vivo; in short: as §2
[10] = Biodistribution in Stomach content of C57BL/6 mouse bearing mouse B16-F0 cells at 0.74 to 0.92 MBq, iv after 3 hrs; format: ADME, organism-based; conditions: in vivo; in short: as §2
Kidney [11] = assay: Biodistribution in kidney of C57BL/6 mouse bearing mouse B16-F0 cells at 0.74 to 0.92 MBq, iv after 24 hrs; format: ADME, organism-based; conditions: in vivo; in short: as §2
[12] = Biodistribution in uvea of C57BL/6 mouse bearing mouse B16-F0 cells at 0.74 to 0.92 MBq, iv after 6 hrs; format: ADME, organism-based, Uveal tract; conditions: in vivo; in short: as §1
[13] = Biodistribution in Stomach content of C57BL/6 mouse bearing mouse B16-F0 cells at 0.74 to 0.92 MBq, iv after 1 hr; format: ADME, organism-based; conditions: in vivo; in short: as §2
[14] = Partition coefficient, log P in phosphate buffer solution at pH 7.4; format: physicochemical
In short: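 Shake-flask partition: 50 µM [¹²⁵I]-labelled compound in phosphate buffer pH 7.4 was mixed with 2 mL n-octanol. Each phase was γ-counted, P was taken as the octanol/buffer activity ratio, and log P was reported.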

[15] = Ratio of drug level in tumor to liver of C57BL/6 mouse bearing mouse B16-F0 cells at 0.74 to 0.92 MBq, iv after 1 hr; format: ADME, organism-based; conditions: in vivo; in short: as §3
[16] = Ratio of drug level in tumor to lung of C57BL/6 mouse bearing mouse B16-F0 cells at 0.74 to 0.92 MBq, iv after 3 hrs; format: ADME, organism-based; conditions: in vivo; in short: as §3
Pancreas [17] = assay: Biodistribution in pancreas of C57BL/6 mouse bearing mouse B16-F0 cells at 0.74 to 0.92 MBq, iv after 6 hrs; format: ADME, organism-based; conditions: in vivo; in short: as §2
Pancreas [18] = assay: Biodistribution in pancreas of C57BL/6 mouse bearing mouse B16-F0 cells at 0.74 to 0.92 MBq, iv after 3 hrs; format: ADME, organism-based; conditions: in vivo; in short: as §2
[19] = Ratio of drug level in tumor to lung of C57BL/6 mouse bearing mouse B16-F0 cells at 0.74 to 0.92 MBq, iv after 1 hr; format: ADME, organism-based; conditions: in vivo; in short: as §3
Blood [20] = assay: Biodistribution in blood of C57BL/6 mouse bearing mouse B16-F0 cells at 0.74 to 0.92 MBq, iv after 24 hrs; format: ADME, organism-based; conditions: in vivo; in short: as §2
[21] = Ratio of drug level in tumor to brain of C57BL/6 mouse bearing mouse B16-F0 cells at 0.74 to 0.92 MBq, iv after 6 hrs; format: ADME, organism-based; conditions: in vivo; in short: as §3
Spleen [22] = assay: Biodistribution in spleen of C57BL/6 mouse bearing mouse B16-F0 cells at 0.74 to 0.92 MBq, iv after 24 hrs; format: ADME, organism-based; conditions: in vivo; in short: as §1
[23] = Biodistribution in uvea of C57BL/6 mouse bearing mouse B16-F0 cells at 0.74 to 0.92 MBq, iv after 3 hrs; format: ADME, organism-based, Uveal tract; conditions: in vivo; in short: as §1
[24] = Ratio of drug level in tumor to brain of C57BL/6 mouse bearing mouse B16-F0 cells at 0.74 to 0.92 MBq, iv after 1 hr; format: ADME, organism-based; conditions: in vivo; in short: as §3
Brain [25] = assay: Biodistribution in brain of C57BL/6 mouse bearing mouse B16-F0 cells at 0.74 to 0.92 MBq, iv after 3 hrs; format: ADME, organism-based; conditions: in vivo; in short: as §2
Lung = assay: Biodistribution in lung of C57BL/6 mouse bearing mouse B16-F0 cells at 0.74 to 0.92 MBq, iv after 24 hrs; format: ADME, organism-based; conditions: in vivo; in short: as §2
Liver [26] = assay: Biodistribution in liver of C57BL/6 mouse bearing mouse B16-F0 cells at 0.74 to 0.92 MBq, iv after 3 hrs; format: ADME, organism-based; conditions: in vivo; in short: as §2
[27] = Biodistribution in uvea of C57BL/6 mouse bearing mouse B16-F0 cells at 0.74 to 0.92 MBq, iv after 72 hrs; format: ADME, organism-based, Uveal tract; conditions: in vivo; in short: as §1
Blood [28] = assay: Biodistribution in blood of C57BL/6 mouse bearing mouse B16-F0 cells at 0.74 to 0.92 MBq, iv after 6 hrs; format: ADME, organism-based; conditions: in vivo; in short: as §2
Thyroid gland [29] = assay: Biodistribution in thyroid of C57BL/6 mouse bearing mouse B16-F0 cells at 0.74 to 0.92 MBq, iv after 3 hrs; format: ADME, organism-based; conditions: in vivo; in short: as §1
Thyroid gland [30] = assay: Biodistribution in thyroid of C57BL/6 mouse bearing mouse B16-F0 cells at 0.74 to 0.92 MBq, iv after 72 hrs; format: ADME, organism-based; conditions: in vivo; in short: as §1

Activity [1]	Drug uptake [2]	Ratio [4]	Ratio [5]	Drug uptake (Brain [6])	Drug uptake (Kidney [7])	Drug uptake (Liver [9])	Drug uptake [10]	Drug uptake (Kidney [11])	Drug uptake [12]	Drug uptake [13]	logD [14]	Ratio [15]	Ratio [16]	Drug uptake (Pancreas [17])	Drug uptake (Pancreas [18])	Ratio [19]	Drug uptake (Blood [20])	Ratio [21]	Drug uptake (Spleen [22])	Structure (SMILES)	also measured
21.5%	10.2 % ID/g	5.79	22.05	0.74 % ID/g	4.19 % ID/g	3.63 % ID/g	18.52 % ID/g	0.83 % ID/g	13.2 % ID/g	35.41 % ID/g	1.69	0.7	2.95	1.46 % ID/g	2.48 % ID/g	0.58	0.1 % ID/g	5.38	1.22 % ID/g	CCN(CC)CCNC(=O)c1cc2cc([125I])ccc2[nH]1.Cl	Drug uptake [3]: 0.04 % ID/g; Drug uptake (Spleen [8]): 10.87 % ID/g; Drug uptake [23]: 12.78 % ID/g; Ratio [24]: 1.69; Drug uptake (Brain [25]): 1.73 % ID/g; Drug uptake (Lung): 0.37 % ID/g; Drug uptake (Liver [26]): 5.21 % ID/g; Drug uptake [27]: 5.86 % ID/g; Drug uptake (Blood [28]): 0.67 % ID/g
23.8%	4.1 % ID/g	38.73	68.5	0.08 % ID/g	2.8 % ID/g	0.32 % ID/g	9.93 % ID/g	0.03 % ID/g	5.18 % ID/g	12.74 % ID/g	1.3	0.91	4.6	1.08 % ID/g	0.96 % ID/g	2.28	0.22 % ID/g	72.6	0.15 % ID/g	CCN(CC)CCNC(=O)c1c[nH]c2ccc([125I])cc2c1=O.Cl.Cl	Drug uptake (Thyroid gland [29]): 4.33 % ID/g; Drug uptake (Thyroid gland [30]): 9.83 % ID/g; Drug uptake [23]: 5.66 % ID/g; Ratio [24]: 67; Drug uptake (Lung): 0.04 % ID/g; Drug uptake (Liver [26]): 1.84 % ID/g; Drug uptake [27]: 6.79 % ID/g; Drug uptake (Blood [28]): 0.17 % ID/g
